Reference: ChEMBL document CHEMBL1133605, “3,5-Bis(trifluoromethyl)pyrazoles: a novel class of NFAT transcription factor regulator” (J Med Chem, 2000)
pIC50: −log10 of the molar value.

Assays:
[1] = Area under curve in rat at 4 mpk upon peroral administration; type: ADME, organism-based; details: in vivo, po, 4 mg/kg
[2] = Oral bioavailability in rat (dose 4 mg/kg); type: ADME, organism-based; details: in vivo
[3] = Half-life in rat at 4 mpk upon peroral administration; type: ADME, organism-based; details: in vivo, po, 4 mg/kg
[4] = Maximum concentration in rat at 4 mpk upon peroral administration; type: ADME, organism-based; set-up: dose 4 mpk, route oral; details: in vivo, po, 4 mg/kg
Homo sapiens [5] = species on record: Homo sapiens; experiment: Inhibition of interleukin-2 (IL-2) synthesis in human whole blood stimulated by PMA/ionomycin.; type: functional
Summary of the method: (§1)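 Heparinized human whole blood was added to serially diluted compound and stimulated with a PMA (50 ng/mL) plus ionomycin mixture. After 24 h, plasma was collected by centrifugation and IL-2 was measured by in-house ELISA.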

Homo sapiens [6] = species on record: Homo sapiens; experiment: In vitro protein binding in human serum at 5 ug/ml; type: ADME
Summary of the method: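 Samples were incubated 30 min at room temperature, then ultrafiltered through a 30 000 MW cutoff device at 2000g for 25 min at room temperature. Free drug in the filtrate was quantified by HPLC.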

[7] = Resistance evaluated in an ascaris-induced nonhuman primate model of asthma after 6 hour at 30 mg/kg dose; type: functional
Summary of the method: (§2)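 Antigen (Ascaris) inhalation challenge in nonhuman primates, with oral gavage dosing at -26, -2 and +22 h relative to inhalation. Respiratory system resistance was measured at baseline, at +10 min (immediate response) and at +6 h (late phase). Data are mean percentage inhibition versus crossover vehicle control, with paired t-test.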

[8] = Bronchoalveolar lavages was collected after 6 hr in an ascaris-induced nonhuman primate model of asthma at 30 mg/kg dose (for IL-5); type: functional
Summary of the method: (§3)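 Ascaris-induced asthma model in nonhuman primates. Dosing by oral gavage at -26, -2 and +22 h relative to antigen inhalation. Bronchoalveolar lavage was taken at day -5 (baseline), at +6 h for IL-5, IL-8 and eotaxin, and at +48 h for eosinophil influx. Data are mean percentage inhibition versus crossover vehicle control, with paired t-test.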

[9] = Bronchoalveolar lavages was collected after 6 hr in an ascaris-induced nonhuman primate model of asthma at 30 mg/kg dose (for IL-8); type: functional; summary of the method: as §3
[10] = Bronchoalveolar lavages was collected after 6 hr in an ascaris-induced nonhuman primate model of asthma at 30 mg/kg dose (for eotaxin); type: functional; summary of the method: as §3
[11] = Resistance evaluated in an ascaris-induced nonhuman primate model of asthma after 10 min at 30 mg/kg dose; type: functional; summary of the method: as §2
[12] = Bronchoalveolar lavages was collected after 48 hr in an ascaris-induced nonhuman primate model of asthma (for eosinophil influx, eos) at 25 mg/kg dose; type: functional; details: dose 30 mg/kg; in the assay text read “30 mg/kg” for “25 mg/kg”; summary of the method: as §3
[13] = Bronchoalveolar lavages was collected after 6 hr in an ascaris-induced nonhuman primate model of asthma at 25 mg/kg dose (for IL-5); type: functional; summary of the method: as §3
[14] = Bronchoalveolar lavages was collected after 6 hr in an ascaris-induced nonhuman primate model of asthma at 25 mg/kg dose (for eotaxin); type: functional; summary of the method: as §3
[15] = Resistance evaluated in an ascaris-induced nonhuman primate model of asthma after 6 hour at 25 mg/kg dose; type: functional; summary of the method: as §2
[16] = Bronchoalveolar lavages was collected after 48 hr (for eosinophil influx, eos) at 25 mg/kg dose; type: functional; summary of the method: as §3
Homo sapiens [17] = species on record: Homo sapiens; experiment: Tested for interleukin-2 (IL-2) synthesis inhibition in human whole blood stimulated by PMA/ionomycin.; type: functional; summary of the method: as §1
[18] = Bronchoalveolar lavages was collected after 6 hr in an ascaris-induced nonhuman primate model of asthma at 1 mg/kg dose (for IL-8); type: functional; summary of the method: as §3
[19] = Bronchoalveolar lavages was collected after 6 hr in an ascaris-induced nonhuman primate model of asthma at 1 mg/kg dose (for eotaxin); type: functional; summary of the method: as §3
[20] = Resistance evaluated in an ascaris-induced nonhuman primate model of asthma after 6 hour at 1 mg/kg dose; type: functional; summary of the method: as §2
[21] = Resistance evaluated in an ascaris-induced nonhuman primate model of asthma after 10 min at 1 mg/kg dose; type: functional; summary of the method: as §2
[22] = Bronchoalveolar lavages was collected after 6 hr in an ascaris-induced nonhuman primate model of asthma at 1 mg/kg dose (for IL-5); type: functional; summary of the method: as §3
[23] = Inhibition of eosinophil influx in bronchoalveolar lavage after 48 hr at 1 mg/kg dose

| AUC [1] | bioavailability [2] | half-life [3] | Cmax [4] | pIC50 (Homo sapiens [5]) | Binding (Homo sapiens [6]) | SMILES | other results |
| --- | --- | --- | --- | --- | --- | --- | --- |
| 3240 ng·h/mL | 31% | 6.2 h | 280 ng/mL | 6.52 | – | N#Cc1cc(C(F)(F)F)nn1-c1ccc(NC(=O)c2ccccc2F)cc1 | – |
| 10900 ng·h/mL | 78% | 4.3 h | 1090 ng/mL | 6.62 | – | N#Cc1cc(C(F)(F)F)nn1-c1ccc(NC(=O)c2ccncc2F)cc1 | – |
| – | – | – | – | 5.70 | 99.6% | Cc1noc(C)c1C(=O)Nc1ccc(-n2nc(C(F)(F)F)cc2C(F)(F)F)cc1 | – |
| 310 ng·h/mL | 18% | 1.7 h | 220 ng/mL | 6.36 | – | O=C(Nc1ccc(-n2nc(C(F)(F)F)cc2[N+](=O)[O-])cc1)c1ccncc1F | – |
| 7750 ng·h/mL | 74% | 6.8 h | 610 ng/mL | 6.74 | – | O=C(Nc1ccc(-n2nc(C(F)(F)F)cc2OC(F)F)cc1)c1ccncc1F | inhibition [7]: 69%; inhibition [8]: 73%; inhibition [9]: 69%; inhibition [10]: 56%; inhibition [11]: 61%; inhibition [12]: 185% |
| – | – | – | – | 5.64 | 99.9% | O=C(Nc1ccc(-n2nc(C(F)(F)F)cc2C(F)(F)F)cc1)c1ccccc1F | – |
| – | – | – | – | 6.43 | 99.9% | O=C(Nc1ccc(-n2nc(C(F)(F)F)cc2C(F)(F)F)cc1)c1cc(F)ccc1F | – |
| 16400 ng·h/mL | 94% | 7.2 h | 1040 ng/mL | 6.54 | – | O=C(Nc1ccc(-n2nc(C(F)(F)F)cc2Br)cc1)c1ccncc1F | – |
| – | – | – | – | 5.76 | 99.8% | Cc1nnsc1C(=O)Nc1ccc(-n2nc(C(F)(F)F)cc2C(F)(F)F)cc1 | – |
| 970 ng·h/mL | 26% | – | 70 ng/mL | 6.24 | – | COc1cc(C(F)(F)F)nn1-c1ccc(NC(=O)c2ccccc2F)cc1 | – |
| – | – | – | – | 5.83 | 99.9% | O=C(Nc1ccc(-n2nc(C(F)(F)F)cc2C(F)(F)F)cc1)c1cc(F)cc(F)c1F | – |
| 7790 ng·h/mL | 63% | 5.2 h | 870 ng/mL | 6.03 | – | CSc1cc(C(F)(F)F)nn1-c1ccc(NC(=O)c2ccncc2F)cc1 | – |
| – | – | – | – | – | – | C/C=C/C[C@@H](C)[C@@H](O)[C@H]1C(=O)N[C@@H](CC)C(=O)N(C)CC(=O)N(C)[C@@H](CC(C)C)C(=O)N[C@@H](C(C)C)C(=O)N(C)[C@@H](CC(C)C)C(=O)N[C@@H](C)C(=O)N[C@H](C)C(=O)N(C)[C@@H](CC(C)C)C(=O)N(C)[C@@H](CC(C)C)C(=O)N(C)[C@@H](C(C)C)C(=O)N1C [CYCLOSPORINE] | inhibition [13]: 92%; inhibition [14]: 62%; inhibition [15]: 90%; inhibition [16]: 137% |
| – | – | – | – | 5.22 | 99.9% | O=C(Nc1ccc(-n2nc(C(F)(F)F)cc2C(F)(F)F)cc1)c1ccc(Cl)cc1 | – |
| – | – | – | – | 6.15 | 99.7% | O=C(Nc1ccc(-n2nc(C(F)(F)F)cc2C(F)(F)F)cc1)c1ccncc1 | – |
| – | – | – | – | 6.30 | 99.7% | O=C(Nc1ccc(-n2nc(C(F)(F)F)cc2C(F)(F)F)cc1)c1ccncc1F | – |
| – | – | – | – | 6.39 | 99.9% | O=C(Nc1ccc(-n2nc(C(F)(F)F)cc2C(F)(F)F)cc1)c1cccc(F)c1F | – |
| 11000 ng·h/mL | 79% | 4.8 h | 780 ng/mL | 6.80 | – | O=C(Nc1ccc(-n2nc(C(F)(F)F)cc2Cl)cc1)c1ccncc1F | – |
| – | – | – | – | – | – | O=C(Nc1ccc(-n2[nH]c(C(F)(F)F)cc2=O)cc1)c1ccncc1F | inhibition (Homo sapiens [17]): 16% |
| – | – | – | – | 6.04 | 99.9% | O=C(Nc1ccc(-n2nc(C(F)(F)F)cc2C(F)(F)F)cc1)c1ccccc1Cl | – |
| – | – | – | – | – | – | C[C@]12C=CC(=O)C=C1CC[C@@H]1[C@@H]2[C@@H](O)C[C@@]2(C)[C@H]1CC[C@]2(O)C(=O)CO [PREDNISOLONE] | inhibition [18]: 9%; inhibition [19]: 67%; inhibition [20]: 57%; inhibition [21]: 24%; inhibition [22]: 94%; inhibition [23]: 106% |
| 1110 ng·h/mL | 5% | – | 120 ng/mL | 5.80 | – | CC(=O)c1cc(C(F)(F)F)nn1-c1ccc(NC(=O)c2ccccc2F)cc1 | – |
| 3050 ng·h/mL | 68% | 1 h | 1480 ng/mL | 6.58 | – | COc1cc(C(F)(F)F)nn1-c1ccc(NC(=O)c2ccncc2F)cc1 | – |
